In ChEMBL document CHEMBL2203081 (Bioorg Med Chem Lett, 2012):
Calls of active or inactive are those of the source. The rule behind the calls is not given here.

Columns and labels:
[1] = biological target: Casein kinase I isoform gamma-1 (Homo sapiens) (UniProt Q9HCP0); assay: Inhibition of CSNK1G1 assessed as residual activity at 10 uM relative to control
Outline: (§1)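 Competition kinase-binding assay (KINOMEscan) across a non-redundant panel of 329 kinases beyond the radiometric panel; residual binding expressed relative to control.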

[2] = biological target: Dual specificity protein kinase CLK3 (Homo sapiens) (UniProt P49761); assay: Inhibition of CLK3 assessed as residual activity at 10 uM relative to control; outline: as §1
[3] = biological target: Cyclin-dependent kinase 9 (Homo sapiens) (UniProt P50750); assay: Inhibition of CDK9 assessed as residual activity at 10 uM relative to control
[4] = biological target: Cyclin-dependent kinase 11B (Homo sapiens) (UniProt P21127); assay: Inhibition of CDC2L1 assessed as residual activity at 10 uM relative to control
[5] = biological target: SRSF protein kinase 1 (Homo sapiens) (UniProt Q96SB4); assay: Inhibition of SRPK1 assessed as residual activity at 10 uM relative to control
[6] = biological target: Leukocyte tyrosine kinase receptor (Homo sapiens) (UniProt P29376); assay: Inhibition of LTK assessed as residual activity at 10 uM relative to control
[7] = test system: Mast/stem cell growth factor receptor Kit (Homo sapiens), P10721 [V559D,T670I]; assay: Inhibition of KIT V559D,T670I mutant assessed as residual activity at 10 uM relative to control
[8] = test system: Mast/stem cell growth factor receptor Kit (Homo sapiens), P10721 [L576P]; assay: Inhibition of KIT L576P mutant assessed as residual activity at 10 uM relative to control
[9] = biological target: Rho-associated protein kinase 1 (Homo sapiens) (UniProt Q13464); assay: Inhibition of ROCK1 assessed as residual activity at 10 uM relative to control
[10] = biological target: Serine/threonine-protein kinase D2 (Homo sapiens) (UniProt Q9BZL6); assay: Inhibition of PRKD2 assessed as residual activity at 10 uM relative to control
Mus musculus [11] = assay: Inhibition of LRRK2 in mouse assessed as inhibition of Ser910 autophosphorylation in brain at 100 mg/kg, ip by immunoblot method; format: functional, organism-based; parameters: dose 100 mg/kg
Mus musculus [12] = assay: Inhibition of LRRK2 in mouse assessed as inhibition of Ser935 autophosphorylation in spleen at 100 mg/kg, ip by immunoblot method; format: functional, organism-based; parameters: dose 100 mg/kg
[13] = biological target: Serine/threonine-protein kinase 33 (Homo sapiens) (UniProt Q9BYT3); assay: Inhibition of STK33 assessed as residual activity at 10 uM
[14] = biological target: Receptor-interacting serine/threonine-protein kinase 2 (Homo sapiens) (UniProt O43353); assay: Inhibition of RIPK2 assessed as residual activity at 10 uM
[15] = biological target: T1, Serine/threonine-protein kinase D1 (Homo sapiens) (UniProt Q15139); assay: Inhibition of PKD1 assessed as residual activity at 10 uM
T1 sequence (whole entry): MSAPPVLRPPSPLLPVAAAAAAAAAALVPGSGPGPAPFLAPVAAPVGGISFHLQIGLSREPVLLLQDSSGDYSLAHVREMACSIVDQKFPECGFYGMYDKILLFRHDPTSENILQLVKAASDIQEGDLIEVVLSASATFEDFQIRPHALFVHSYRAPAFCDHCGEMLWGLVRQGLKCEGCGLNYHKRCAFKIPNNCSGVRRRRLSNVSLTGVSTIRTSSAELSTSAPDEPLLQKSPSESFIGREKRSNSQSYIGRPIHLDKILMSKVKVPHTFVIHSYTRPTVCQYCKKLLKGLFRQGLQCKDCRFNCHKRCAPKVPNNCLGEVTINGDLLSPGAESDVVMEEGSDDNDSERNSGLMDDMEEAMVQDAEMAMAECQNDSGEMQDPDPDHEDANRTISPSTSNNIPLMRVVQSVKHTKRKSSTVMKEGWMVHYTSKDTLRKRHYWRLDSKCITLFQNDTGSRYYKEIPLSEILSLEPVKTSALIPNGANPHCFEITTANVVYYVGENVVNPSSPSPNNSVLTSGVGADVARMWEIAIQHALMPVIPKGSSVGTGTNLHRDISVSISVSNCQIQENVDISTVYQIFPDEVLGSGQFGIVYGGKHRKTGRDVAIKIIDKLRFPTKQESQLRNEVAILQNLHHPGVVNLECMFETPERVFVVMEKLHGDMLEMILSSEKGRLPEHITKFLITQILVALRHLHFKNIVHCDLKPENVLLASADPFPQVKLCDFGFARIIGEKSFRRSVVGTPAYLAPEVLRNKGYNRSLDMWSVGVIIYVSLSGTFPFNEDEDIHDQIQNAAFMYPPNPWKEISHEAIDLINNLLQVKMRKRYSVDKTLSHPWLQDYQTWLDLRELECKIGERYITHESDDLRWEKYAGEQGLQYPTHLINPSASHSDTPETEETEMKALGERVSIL

[16] = biological target: Mitogen-activated protein kinase 14 (Homo sapiens) (UniProt Q16539); assay: Inhibition of p38a MAPK assessed as residual activity at 10 uM
[17] = biological target: Homeodomain-interacting protein kinase 1 (Homo sapiens) (UniProt Q86Z02); assay: Inhibition of HIPK1 assessed as residual activity at 10 uM
Outline: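 Radioactivity-based enzymatic activity assay of the named kinase, run as part of a 131-kinase specificity panel at the National Centre for Protein Kinase Profiling (Dundee). Residual activity was read at the stated single inhibitor concentration.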

[18] = biological target: Tyrosine-protein kinase CSK (Homo sapiens) (UniProt P41240); assay: Inhibition of CSK assessed as residual activity at 10 uM
Outline: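 Standard radioactivity-based enzymatic kinase assays on a 131-kinase panel run by the Dundee profiling service; residual kinase activity recorded.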

[19] = biological target: Mitogen-activated protein kinase 4 (Homo sapiens) (UniProt P31152); assay: Inhibition of ERK4 assessed as residual activity at 10 uM relative to control
[20] = test system: Epidermal growth factor receptor (Homo sapiens), P00533 [L861Q]; assay: Inhibition of EGFR L861Q mutant assessed as residual activity at 10 uM relative to control; format: protein assay; outline: as §1
[21] = biological target: Angiopoietin-1 receptor (Homo sapiens) (UniProt Q02763); assay: Inhibition of TIE2 assessed as residual activity at 1 uM
[22] = biological target: Leucine-rich repeat serine/threonine-protein kinase 2 (Mus musculus) (UniProt Q5S006); assay: Inhibition of LRRK2 in Swiss mouse 3T3 cells assessed as inhibition of Ser910 autophosphorylation after 90 mins by immunoblot method; format: cell-based; details: NIH3T3
[23] = biological target: Serine/threonine-protein kinase Nek6 (Homo sapiens) (UniProt Q9HC98); assay: Inhibition of NEK6 assessed as residual activity at 10 uM relative to control
[24] = biological target: Mitogen-activated protein kinase kinase kinase 9 (Homo sapiens) (UniProt P80192); assay: Inhibition of MLK1 assessed as residual activity at 10 uM relative to control
[25] = test system: Leucine-rich repeat serine/threonine-protein kinase 2 (Homo sapiens), Q5S007 [A2016T]; details: HEK293, 1 to 3 uM

Chain of Mast/stem cell growth factor receptor Kit (Homo sapiens), P10721 [L576P] (P10721 whole entry L576P): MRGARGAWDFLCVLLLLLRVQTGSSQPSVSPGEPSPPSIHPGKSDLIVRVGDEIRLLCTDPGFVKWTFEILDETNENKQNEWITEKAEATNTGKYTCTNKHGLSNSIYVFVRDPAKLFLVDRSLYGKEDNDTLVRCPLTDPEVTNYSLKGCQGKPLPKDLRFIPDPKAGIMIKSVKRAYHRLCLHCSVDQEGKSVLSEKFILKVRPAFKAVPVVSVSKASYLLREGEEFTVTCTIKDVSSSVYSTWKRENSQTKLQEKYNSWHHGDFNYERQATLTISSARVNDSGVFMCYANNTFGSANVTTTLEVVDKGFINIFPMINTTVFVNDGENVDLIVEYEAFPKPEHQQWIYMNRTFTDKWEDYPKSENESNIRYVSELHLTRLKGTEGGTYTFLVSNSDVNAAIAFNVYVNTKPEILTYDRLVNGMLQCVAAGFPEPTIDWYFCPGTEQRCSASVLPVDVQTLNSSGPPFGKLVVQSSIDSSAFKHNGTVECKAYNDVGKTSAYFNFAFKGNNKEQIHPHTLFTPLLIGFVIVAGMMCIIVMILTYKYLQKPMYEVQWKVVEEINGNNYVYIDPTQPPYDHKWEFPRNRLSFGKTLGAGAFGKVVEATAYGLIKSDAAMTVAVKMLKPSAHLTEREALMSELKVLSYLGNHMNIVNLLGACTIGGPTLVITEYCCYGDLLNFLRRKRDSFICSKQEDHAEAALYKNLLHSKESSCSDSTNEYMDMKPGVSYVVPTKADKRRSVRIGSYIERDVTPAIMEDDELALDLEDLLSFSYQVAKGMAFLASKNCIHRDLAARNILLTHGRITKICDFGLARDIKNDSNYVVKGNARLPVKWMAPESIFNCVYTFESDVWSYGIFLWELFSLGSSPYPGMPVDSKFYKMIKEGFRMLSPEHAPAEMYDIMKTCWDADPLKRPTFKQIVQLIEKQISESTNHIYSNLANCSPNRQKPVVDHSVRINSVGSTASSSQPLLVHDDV
Chain of Receptor-interacting serine/threonine-protein kinase 2 (Homo sapiens) (O43353 whole entry): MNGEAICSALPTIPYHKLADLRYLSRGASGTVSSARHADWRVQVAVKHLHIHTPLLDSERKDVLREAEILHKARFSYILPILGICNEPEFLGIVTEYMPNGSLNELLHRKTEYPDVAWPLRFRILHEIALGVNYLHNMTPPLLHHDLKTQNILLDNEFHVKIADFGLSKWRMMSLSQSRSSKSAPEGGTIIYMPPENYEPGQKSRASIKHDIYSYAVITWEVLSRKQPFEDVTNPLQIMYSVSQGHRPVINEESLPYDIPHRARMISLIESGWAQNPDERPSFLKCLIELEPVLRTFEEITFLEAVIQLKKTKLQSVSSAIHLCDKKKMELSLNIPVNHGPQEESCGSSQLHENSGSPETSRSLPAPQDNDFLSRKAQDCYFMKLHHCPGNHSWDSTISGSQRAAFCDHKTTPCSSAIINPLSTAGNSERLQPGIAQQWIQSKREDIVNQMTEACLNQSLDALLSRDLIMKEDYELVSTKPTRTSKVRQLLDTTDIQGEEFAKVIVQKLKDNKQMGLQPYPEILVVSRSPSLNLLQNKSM
Chain of Serine/threonine-protein kinase D2 (Homo sapiens) (Q9BZL6 whole entry): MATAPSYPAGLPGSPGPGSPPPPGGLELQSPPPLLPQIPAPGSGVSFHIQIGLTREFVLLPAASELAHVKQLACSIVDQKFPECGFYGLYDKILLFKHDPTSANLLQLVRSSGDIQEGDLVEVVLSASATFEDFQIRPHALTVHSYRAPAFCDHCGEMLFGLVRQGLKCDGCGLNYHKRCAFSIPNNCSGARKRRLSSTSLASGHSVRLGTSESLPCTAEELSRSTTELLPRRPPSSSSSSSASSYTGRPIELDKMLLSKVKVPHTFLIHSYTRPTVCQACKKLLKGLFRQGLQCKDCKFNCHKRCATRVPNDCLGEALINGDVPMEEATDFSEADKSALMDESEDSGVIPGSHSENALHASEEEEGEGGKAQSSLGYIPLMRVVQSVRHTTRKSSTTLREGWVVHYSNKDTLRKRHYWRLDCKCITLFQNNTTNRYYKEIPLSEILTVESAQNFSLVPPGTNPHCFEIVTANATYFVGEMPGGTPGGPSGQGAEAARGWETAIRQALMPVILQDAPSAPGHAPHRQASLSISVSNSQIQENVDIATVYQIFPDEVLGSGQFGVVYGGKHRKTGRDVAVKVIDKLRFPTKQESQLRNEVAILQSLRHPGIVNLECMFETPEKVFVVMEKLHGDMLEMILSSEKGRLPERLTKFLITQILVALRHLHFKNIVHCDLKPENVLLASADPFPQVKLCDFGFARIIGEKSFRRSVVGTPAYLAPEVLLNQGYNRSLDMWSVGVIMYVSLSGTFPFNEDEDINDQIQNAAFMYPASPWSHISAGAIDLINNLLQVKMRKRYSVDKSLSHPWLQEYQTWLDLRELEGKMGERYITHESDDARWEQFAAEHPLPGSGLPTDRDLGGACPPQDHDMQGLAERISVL
Chain of Mitogen-activated protein kinase kinase kinase 9 (Homo sapiens) (P80192 whole entry, looked up): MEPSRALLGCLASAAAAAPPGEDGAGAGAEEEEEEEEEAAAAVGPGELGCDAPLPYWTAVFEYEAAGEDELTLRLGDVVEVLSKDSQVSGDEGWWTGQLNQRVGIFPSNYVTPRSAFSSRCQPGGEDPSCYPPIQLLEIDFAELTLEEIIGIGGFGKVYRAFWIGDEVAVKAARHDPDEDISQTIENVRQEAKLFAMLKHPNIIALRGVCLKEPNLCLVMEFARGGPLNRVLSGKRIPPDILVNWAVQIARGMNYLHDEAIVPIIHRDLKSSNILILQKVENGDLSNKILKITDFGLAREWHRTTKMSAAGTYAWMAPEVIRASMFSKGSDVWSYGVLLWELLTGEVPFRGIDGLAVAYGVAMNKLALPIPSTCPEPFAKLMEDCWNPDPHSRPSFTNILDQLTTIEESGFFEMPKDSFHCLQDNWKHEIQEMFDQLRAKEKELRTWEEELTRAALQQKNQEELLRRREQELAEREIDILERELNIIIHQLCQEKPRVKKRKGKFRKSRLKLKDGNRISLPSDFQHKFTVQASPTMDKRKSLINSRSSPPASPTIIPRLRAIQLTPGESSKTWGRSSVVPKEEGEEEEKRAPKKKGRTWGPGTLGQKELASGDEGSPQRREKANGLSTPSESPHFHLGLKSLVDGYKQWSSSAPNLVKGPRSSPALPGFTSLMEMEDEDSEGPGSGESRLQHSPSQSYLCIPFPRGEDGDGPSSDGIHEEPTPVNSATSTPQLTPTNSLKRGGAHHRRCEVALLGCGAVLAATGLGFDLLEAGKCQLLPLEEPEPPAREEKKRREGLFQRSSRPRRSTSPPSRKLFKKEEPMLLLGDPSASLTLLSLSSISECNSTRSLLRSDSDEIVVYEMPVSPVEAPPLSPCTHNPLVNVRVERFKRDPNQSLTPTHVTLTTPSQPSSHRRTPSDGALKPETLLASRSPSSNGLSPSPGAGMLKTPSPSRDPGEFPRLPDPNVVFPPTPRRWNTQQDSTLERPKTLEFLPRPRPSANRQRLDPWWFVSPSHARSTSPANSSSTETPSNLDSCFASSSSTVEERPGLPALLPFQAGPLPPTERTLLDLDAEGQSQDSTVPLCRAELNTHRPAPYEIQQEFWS
Chain of Casein kinase I isoform gamma-1 (Homo sapiens) (Q9HCP0 whole entry, looked up, canonical isoform): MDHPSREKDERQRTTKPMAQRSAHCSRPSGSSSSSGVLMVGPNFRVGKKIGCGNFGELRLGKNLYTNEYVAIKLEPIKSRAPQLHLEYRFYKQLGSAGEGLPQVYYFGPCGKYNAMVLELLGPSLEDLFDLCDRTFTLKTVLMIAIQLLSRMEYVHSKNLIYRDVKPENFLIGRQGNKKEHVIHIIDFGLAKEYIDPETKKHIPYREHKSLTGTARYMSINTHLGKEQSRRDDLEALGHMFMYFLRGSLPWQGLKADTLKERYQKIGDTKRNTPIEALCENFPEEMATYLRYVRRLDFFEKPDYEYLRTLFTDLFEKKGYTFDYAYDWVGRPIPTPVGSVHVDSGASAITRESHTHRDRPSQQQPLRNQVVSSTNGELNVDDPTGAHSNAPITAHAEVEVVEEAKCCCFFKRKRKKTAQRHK
Chain of Mast/stem cell growth factor receptor Kit (Homo sapiens), P10721 [V559D,T670I] (P10721 whole entry V559D/T670I): as the sequence (P10721 whole entry L576P) above, with V559D, P576L, T670I counted along it

For O=C(Nc1cccnc1)c1cc(-c2ccnc(F)c2)ccc1OCc1ccccc1, the Activity [1] was 79%, the Activity [2] was 58% and the Activity [3] was 57%. The Activity [4] was 67%, the Activity [5] was 79% and the Activity [6] was 21%. It also gave an Activity [7] of 52%, an Activity [8] of 52% and an Activity [9] of 38%. For the same compound, the Activity [10] was 74%, the inhibition (Mus musculus [11]) was “inactive” and the inhibition (Mus musculus [12]) was “Active”. For the same compound, the Activity [13] was 56%, the Activity [14] was 56% and the Activity [15] was 76%. The Activity [16] was 102%, the Activity [17] was 61% and the Activity [18] was 114%. The Activity [19] was 59%, the Activity [20] was 65% and the Activity [21] was 119%. For the same compound, the inhibition [22] was “Dose-dependent effect”, the Activity [23] was 50% and the Activity [24] was 74%. The inhibition [25] was “Active”.
